Experimental data reported in ChEMBL document CHEMBL1128256, “Synthesis, biological evaluation, and structure analysis of a series of new 1,5-anhydrohexitol nucleosides” (J Med Chem, 1995).
≈ marks a conversion by molar mass, not a printed value.

Columns and labels:
E6SM [1] = assay: Tested for the minimum inhibitory concentration required to reduce herpes simplex virus type 2 (HSV-2) strain G induced cytopathogenicity by 50%.; type: functional; conditions: Homo sapiens
Outline: (§1)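 Inhibition of virus-induced cytopathogenicity in human embryonic skin-muscle (E6SM) fibroblasts seeded in 96-well trays. Viruses were HSV-1 (KOS, F, McIntyre), TK- HSV-1 B2006, TK-/TK+ HSV-1 clinical isolate VMW-1837 and HSV-2 (G, 196, Lyons). […] MCC is the lowest concentration giving microscopically detectable alteration of normal cell morphology; highest concentration tested was 400 µg/mL.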

E6SM [2] = assay: Tested for the minimum inhibitory concentration required to reduce herpes simplex virus type 1 (HSV-1) strain KOS induced cytopathogenicity by 50%.; type: functional; conditions: Homo sapiens; outline: as §1
E6SM [3] = assay: Tested for the minimum inhibitory concentration required to reduce vaccinia virus(VV) induced cytopathogenicity by 50%.; type: functional; conditions: Homo sapiens
E6SM [4] = assay: Tested for the minimum inhibitory concentration required to reduce herpes simplex virus type 1 (TK- / TK+ HSV-1) strain VMW-1837 induced cytopathogenicity by 50%.; type: functional; conditions: Homo sapiens; outline: as §1
E6SM [5] = assay: Tested for the minimum cytotoxic concentration required to cause a microscopically detectable alteration of normal cell morphology in human embryonic skin muscle (E6SM) fibroblast cell cultures.; type: functional; outline: as §1
E6SM [6] = assay: Tested for the minimum inhibitory concentration required to reduce thymidine kinase deficient herpes simplex virus type 1 (TK- HSV-1) strain B2006 induced cytopathogenicity by 50%.; type: functional; conditions: Homo sapiens; outline: as §1
HEL [7] = assay: Tested for the cytotoxic concentration, required to reduce cell growth by 50% in human embryonic lung (HEL) cells.; type: functional
Outline: (§2)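 Virus plaque formation assay in human embryonic lung (HEL) cells seeded in 96-well trays. Targets were TK+ VZV (Oka, YS), TK- VZV (07/1, YS/R) and CMV (AD169, Davis). Value is the concentration that reduces plaque number by 50%. Cytotoxicity in HEL cells was taken as the concentration that reduces cell growth by 50%.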

HEL [8] = assay: Tested for the inhibitory concentration required to reduce TK+ Varicella-Zoster virus (TK+ VZV) strain OKA plaque formation by 50%.; type: functional, cell-based; conditions: Homo sapiens
HEL [9] = assay: Tested for the inhibitory concentration required to reduce TK+ Varicella-Zoster virus (TK+ VZV) strain YS plaque formation by 50%; type: functional, cell-based; conditions: Homo sapiens
HEL [10] = assay: Tested for the inhibitory concentration required to reduce cytomegalovirus (CMV) strain AD-169 plaque formation by 50%.; type: functional, cell-based; conditions: Homo sapiens; outline: as §2
HEL [11] = assay: Tested for the inhibitory concentration required to reduce cytomegalovirus (CMV) strain Davis plaque formation by 50%.; type: functional, cell-based; conditions: Homo sapiens; outline: as §2
HEL [12] = assay: Tested for the inhibitory concentration required to reduce thymidine kinase deficient Varicella-Zoster virus (TK- VZV) strain 07/1 plaque formation by 50%.; type: functional, cell-based; conditions: Homo sapiens
HEL [13] = assay: Tested for the inhibitory concentration required to reduce thymidine kinase deficient Varicella-Zoster virus (TK- VZV) strain YS/R plaque formation by 50%.; type: functional, cell-based; conditions: Homo sapiens
E6SM [14] = assay: Tested for the minimum inhibitory concentration required to reduce vesicular stomatitis virus(VSV) induced cytopathogenicity by 50%; type: functional; conditions: Homo sapiens
E6SM [15] = assay: Tested for the minimum inhibitory concentration required to reduce herpes simplex virus type 2 (HSV-2) strain 196 induced cytopathogenicity by 50%.; type: functional; conditions: Homo sapiens; outline: as §1
E6SM [16] = assay: Tested for the minimum inhibitory concentration required to reduce herpes simplex virus type 2 (HSV-2) strain Lyons induced cytopathogenicity by 50%.; type: functional; conditions: Homo sapiens; outline: as §1
E6SM [17] = assay: Tested for the minimum inhibitory concentration required to reduce herpes simplex virus type 1 (HSV-1) strain F induced cytopathogenicity by 50%.; type: functional; conditions: Homo sapiens; outline: as §1
E6SM [18] = assay: Tested for the minimum inhibitory concentration required to reduce herpes simplex virus type 1 (HSV-1) strain McIntyre induced cytopathogenicity by 50%.; type: functional; conditions: Homo sapiens; outline: as §1
E6SM [19] = assay: Tested for the minimum inhibitory concentration required to reduce thymidine kinase deficient herpes simplex virus type 1 (TK- / TK+ HSV-1) strain VMW-1837 induced cytopathogenicity by 50%.; type: functional; conditions: Homo sapiens; outline: as §1
Mus musculus = species on record: Mus musculus; assay: Inhibition constant assumed to reflect the affinity for the transport site in mouse erythrocytes; type: functional
Outline: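 Thymidine influx competition in erythrocytes from male B6D2F1 mice, 10% hematocrit in buffered saline, room temperature. [methyl-3H]thymidine at 0.1, 0.2, 0.5 and 1 mM, alone or with inhibitor at 0.053–1.05 mM. Influx stopped after 3 s with NBMPR. Pellets extracted in 5% perchloric acid and counted by scintillation. Zero-time trapping subtracted. Duplicate samples. Ki from Dixon plot.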

SMILES: CCc1cn(C2COC(CO)C(O)C2)c(=O)[nH]c1=O (centres undefined)
- MIC (E6SM [1]): 0.4 µg/mL (≈ 1.48 µM)
- MIC (E6SM [2]): 0.02 µg/mL (≈ 0.074 µM)
- MIC (E6SM [3]): 200 µg/mL (≈ 740 µM)
- MIC (E6SM [4]): 0.4 µg/mL (≈ 1.48 µM)
- MCC (E6SM [5]): > 400 µg/mL
- MIC (E6SM [6]): > 400 µg/mL
- CC50 (HEL [7]): > 50 µg/mL
- IC50 (HEL [8]): > 50 µg/mL
- IC50 (HEL [9]): > 50 µg/mL
- IC50 (HEL [10]): > 50 µg/mL
- IC50 (HEL [11]): > 50 µg/mL
- IC50 (HEL [12]): > 50 µg/mL
- IC50 (HEL [13]): > 50 µg/mL

SMILES: Nc1nc(N)c2ncn(C3COC(CO)C(O)C3)c2n1 (centres undefined)
- MIC (E6SM [1]): 0.7 µg/mL (≈ 2.5 µM)
- MIC (E6SM [2]): 0.2 µg/mL (≈ 0.714 µM)
- MIC (E6SM [3]): 7 µg/mL (≈ 25 µM)
- MIC (E6SM [14]): > 200 µg/mL
- MIC (E6SM [4]): 0.7 µg/mL (≈ 2.5 µM)
- MCC (E6SM [5]): > 400 µg/mL
- MIC (E6SM [6]): 7 µg/mL (≈ 25 µM)
- CC50 (HEL [7]): 25 µg/mL (≈ 89.2 µM)
- IC50 (HEL [8]): 1.2 µg/mL (≈ 4.28 µM)
- IC50 (HEL [9]): 2 µg/mL (≈ 7.14 µM)
- IC50 (HEL [10]): 2 µg/mL (≈ 7.14 µM)
- IC50 (HEL [11]): 0.8 µg/mL (≈ 2.85 µM)
- IC50 (HEL [12]): 2.4 µg/mL (≈ 8.56 µM)
- IC50 (HEL [13]): 5 µg/mL (≈ 17.8 µM)

SMILES: O=c1[nH]c(=O)n(C2COC(CO)C(O)C2)cc1I (centres undefined)
- MIC (E6SM [15]): 0.7 µg/mL (≈ 1.9 µM)
- MIC (E6SM [1]): 0.4 µg/mL (≈ 1.09 µM)
- MIC (E6SM [16]): 0.4 µg/mL (≈ 1.09 µM)
- MIC (E6SM [17]): 0.01 µg/mL (≈ 0.0272 µM)
- MIC (E6SM [2]): 0.02 µg/mL (≈ 0.0543 µM)
- MIC (E6SM [18]): 0.04 µg/mL (≈ 0.109 µM)
- MIC (E6SM [3]): 200 µg/mL (≈ 543 µM)
- MCC (E6SM [5]): > 400 µg/mL
- MIC (E6SM [19]): 4 µg/mL (≈ 10.9 µM)
- MIC (E6SM [6]): > 400 µg/mL
- CC50 (HEL [7]): > 50 µg/mL
- IC50 (HEL [8]): > 100 µg/mL
- IC50 (HEL [9]): > 100 µg/mL
- IC50 (HEL [10]): > 40 µg/mL
- IC50 (HEL [11]): > 40 µg/mL
- IC50 (HEL [12]): > 100 µg/mL
- IC50 (HEL [13]): > 100 µg/mL

SMILES: Nc1nc2c(ncn2COCCO)c(=O)[nH]1 [ACYCLOVIR]
- CC50 (HEL [7]): > 200 µg/mL
- IC50 (HEL [10]): 20 µg/mL (≈ 88.8 µM)

SMILES: O=c1ccn([C@H]2C[C@H](O)[C@@H](CO)O2)c(=O)[nH]1 [DEOXYURIDINE]
- Ki (Mus musculus): 110 µM

SMILES: Nc1nc2c(ncn2COC(CO)CO)c(=O)[nH]1 [GANCICLOVIR]
- CC50 (HEL [7]): > 200 µg/mL
- IC50 (HEL [8]): 0.02 µg/mL (≈ 0.0784 µM)
- IC50 (HEL [9]): 0.072 µg/mL (≈ 0.282 µM)
- IC50 (HEL [10]): 2.9 µg/mL (≈ 11.4 µM)
- IC50 (HEL [11]): 6.2 µg/mL (≈ 24.3 µM)
- IC50 (HEL [12]): 0.1 µg/mL (≈ 0.392 µM)
- IC50 (HEL [13]): 0.9 µg/mL (≈ 3.53 µM)
